Results from PubChem BioAssay.
For part of these data: Entries with a potency or affinity are not part of this list. The source made the active and inactive calls.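 Rule for the calls, unless noted: active = active in primary screen and both duplicates, each dropping signal beyond three positive-control SD with fluorescence still positive; inactive = the rest.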

Each compound was assayed against Short transient receptor potential channel 4 (Mus musculus) (UniProt Q9QUQ5) (assay: block of DAMGO-driven TRPC4 calcium entry – cell-based, HEK293 TRPC4/mu-opioid, Fluo-4 calcium, dose response (AID 434942;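 active = primary screen inhibitor hit that blocks the TRPC4 channel at some tested dose, yielding a dose curve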)). Conditions: HEK293 TRPC4/mu-opioid cells, DAMGO-evoked Fluo-4 calcium ratio; series mostly up to 20 µM.
Chain of Short transient receptor potential channel 4 (Mus musculus) (Q9QUQ5 whole entry, looked up): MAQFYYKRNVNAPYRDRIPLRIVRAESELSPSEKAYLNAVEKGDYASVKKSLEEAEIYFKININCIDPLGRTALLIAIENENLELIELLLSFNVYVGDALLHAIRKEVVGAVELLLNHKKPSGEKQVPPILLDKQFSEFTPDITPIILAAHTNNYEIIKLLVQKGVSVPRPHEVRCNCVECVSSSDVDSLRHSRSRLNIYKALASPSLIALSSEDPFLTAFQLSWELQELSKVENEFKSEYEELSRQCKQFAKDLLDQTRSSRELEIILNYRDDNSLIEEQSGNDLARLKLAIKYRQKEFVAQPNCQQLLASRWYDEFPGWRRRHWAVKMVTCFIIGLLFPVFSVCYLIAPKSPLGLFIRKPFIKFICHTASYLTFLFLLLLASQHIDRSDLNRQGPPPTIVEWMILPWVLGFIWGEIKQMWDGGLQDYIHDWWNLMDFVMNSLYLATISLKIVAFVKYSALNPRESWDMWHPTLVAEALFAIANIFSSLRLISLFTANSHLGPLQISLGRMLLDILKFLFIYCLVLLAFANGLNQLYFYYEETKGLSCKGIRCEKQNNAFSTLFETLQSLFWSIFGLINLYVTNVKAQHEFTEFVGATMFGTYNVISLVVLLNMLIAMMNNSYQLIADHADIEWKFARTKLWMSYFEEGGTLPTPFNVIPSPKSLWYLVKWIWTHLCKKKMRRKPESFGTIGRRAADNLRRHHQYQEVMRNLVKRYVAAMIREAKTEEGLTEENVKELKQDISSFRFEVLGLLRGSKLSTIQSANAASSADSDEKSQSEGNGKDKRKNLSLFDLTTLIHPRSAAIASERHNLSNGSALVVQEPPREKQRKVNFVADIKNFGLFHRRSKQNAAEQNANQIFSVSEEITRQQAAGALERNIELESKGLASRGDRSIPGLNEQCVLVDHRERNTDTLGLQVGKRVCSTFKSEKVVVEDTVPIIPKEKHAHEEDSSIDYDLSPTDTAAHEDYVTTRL

outcome, inactive:
Cc1cccn2c(CNCCc3ccccn3)c(C(=O)N3CCOCC3)nc12
COc1ccc(/C=N/NC(=O)C2COc3ccccc3O2)cc1OC (stereo not drawn)
CN(C)CCNC(=O)c1c(NC(=O)c2ccccc2)sc2c1CCCC2
Cc1ccccc1N1CC(O)(c2ccccc2)[N+]2=C1SCC2 (stereo not drawn)
CC(C)Cc1ccc(CN2CCCC(NC(=O)CCn3cnnn3)C2)cc1 (stereo not drawn)
CN1CCN(Cc2nc3c(c(=O)[nH]c(=O)n3C)n2Cc2c(F)cccc2Cl)CC1
O=C(CC1C(=O)NCCN1Cc1cccc(Oc2ccccc2)c1)NCCc1ccccn1 (stereo not drawn)
CN(C)CCCN(C(=O)c1ccc(Cl)s1)c1nc2cc3c(cc2s1)OCO3
Cc1cc(CSC(=N)N)c(CSC(=N)N)cc1C
COC(=O)c1ccc(N2CCN(C)CC2)c(NC(=O)c2ccc(Br)o2)c1
CCc1cc(OCCN(C)C)ccc1Cl
C=CCn1c(/N=C/c2ccc(N(C)C)cc2)nc2ccccc21
CCC1CCCCN1S(=O)(=O)c1ccc(C(=O)N(CCCN(C)C)c2nc3cc4c(cc3s2)OCO4)cc1 (stereo not drawn)
CCn1c(CN2CCN(Cc3ccc(C)cc3)C(CCO)C2)nc2ccccc21 (stereo not drawn)
O=C(NCc1ccccc1)C1=C[C@@H](C2CCCCC2)C[C@@H](OCc2ccc(CO)cc2)O1
CCN1CCCC1CNS(=O)(=O)c1c(C)cc(C)cc1C (stereo not drawn)
CSc1ccc(C(=O)NCC(c2ccco2)N(C)C)cc1[N+](=O)[O-] (stereo not drawn)
Cc1ccc2nc(N(CCCN(C)C)C(=O)c3ccc(S(=O)(=O)N4CCc5ccccc5C4)cc3)sc2c1
COc1ccccc1/C=C/CN1CCCC(CCC(=O)NCc2ccc(F)c(F)c2)C1 (stereo not drawn)
CC[C@@H](C)[C@H](CNC)NC[C@@H](Cc1cccc2ccccc12)NCCc1cccc(C(F)(F)F)c1
CC(C)C1CC(CCNCc2ccc(N(C)C)cc2)(c2ccccc2)CCO1 (stereo not drawn)
Clc1cc(Cl)cc(C2=NC(Cc3ccccc3)CO2)c1 (stereo not drawn)
O=C(NCCc1cnc[nH]1)c1ccc(-c2ccccc2)cc1
COCC1CCN(Cc2cn(-c3ccccc3F)nc2-c2cc(C)sc2C)CC1
Cc1cc(C)cc(NC(=S)N2CCN(c3ncc(C(F)(F)F)cc3Cl)CC2)c1
CC(C)C1CC(CCNCc2ccc3c(c2)OCO3)(c2ccccc2)CCO1 (stereo not drawn)
Cc1ccc(CNC(=O)C2CCCN(Cc3cnn(-c4ccccc4)c3-n3cccc3)C2)cc1 (stereo not drawn)
CN1CCN(c2ccc(NC(=O)COc3cccc4ccccc34)cc2)CC1
COc1ccc(CSCCN)cc1Cl
Cc1csc2c(N3CCN(C(=O)Nc4ccccc4)CC3)ncnc12
CCOC(=O)C1(Cc2ccccc2)CCN(Cc2cn[nH]c2-c2ccccc2)CC1
CCOc1ccccc1C1CC(c2ccc(Cl)cc2)Nc2nc(N)nn21 (stereo not drawn)
O=C(c1sc2ccccc2c1Cl)N(Cc1ccccc1)C1CCS(=O)(=O)C1 (stereo not drawn)
Cc1ccc(C)c(-n2cc(CNCCCn3cccn3)c(-c3ccccc3)n2)c1
NC(=O)C1CCCN(CCc2ccccc2)C1 (stereo not drawn)
CCn1c(=O)c(C(=O)NNC(=O)c2ccccc2F)c(O)c2ccccc21
O=C(NCc1ccccc1)C1=C[C@H](c2ccccc2)C[C@H](OCc2ccc(CO)cc2)O1
O=C(CC1C(=O)NCCN1Cc1ccccc1C(F)(F)F)NCCc1ccccn1 (stereo not drawn)
CCn1c(N2CCN(S(=O)(=O)CC)CC2)nc2ccccc21

Each compound was assayed against Short transient receptor potential channel 6 (Mus musculus) (UniProt Q61143) (assay: TRPC6 blockade by TRPC4 inhibitor hits – cell-based, HEK293, membrane potential dye, duplicate, selectivity assay for TRPC4 inhibitor project, confirmation (AID 434948)). Conditions: HEK293 TRPC6, membrane potential dye fluorescence, at 10 µM, stimulated with maximal-effect acetylcholine.
Chain of Short transient receptor potential channel 6 (Mus musculus) (Q61143 whole entry, looked up): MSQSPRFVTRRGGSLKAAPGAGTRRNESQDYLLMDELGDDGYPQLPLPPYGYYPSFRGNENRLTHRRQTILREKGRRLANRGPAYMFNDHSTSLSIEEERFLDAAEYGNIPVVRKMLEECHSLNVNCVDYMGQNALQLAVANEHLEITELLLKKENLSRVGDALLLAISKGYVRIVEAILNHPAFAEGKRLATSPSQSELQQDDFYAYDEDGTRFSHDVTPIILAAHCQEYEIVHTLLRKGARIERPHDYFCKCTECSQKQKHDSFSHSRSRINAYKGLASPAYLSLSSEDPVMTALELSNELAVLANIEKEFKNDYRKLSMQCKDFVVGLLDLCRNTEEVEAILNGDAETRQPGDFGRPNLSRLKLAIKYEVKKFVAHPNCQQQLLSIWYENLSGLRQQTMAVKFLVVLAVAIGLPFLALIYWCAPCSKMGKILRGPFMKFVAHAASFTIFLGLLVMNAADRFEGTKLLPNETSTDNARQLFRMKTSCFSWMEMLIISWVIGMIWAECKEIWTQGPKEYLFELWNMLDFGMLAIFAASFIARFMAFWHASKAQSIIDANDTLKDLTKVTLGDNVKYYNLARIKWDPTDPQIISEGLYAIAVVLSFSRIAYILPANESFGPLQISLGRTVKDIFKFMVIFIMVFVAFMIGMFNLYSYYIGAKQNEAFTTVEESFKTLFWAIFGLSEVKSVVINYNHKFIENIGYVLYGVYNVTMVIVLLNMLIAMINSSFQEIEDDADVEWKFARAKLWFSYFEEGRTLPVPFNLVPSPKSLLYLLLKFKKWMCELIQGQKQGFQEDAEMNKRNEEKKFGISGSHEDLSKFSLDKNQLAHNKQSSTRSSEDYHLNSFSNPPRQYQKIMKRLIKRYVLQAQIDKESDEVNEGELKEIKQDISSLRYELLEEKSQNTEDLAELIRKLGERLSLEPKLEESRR
How it was run: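 Times: 45 min RT dye load, 110 s compound, 110 s agonist read | Assay system: HEK293 cells expressing mouse TRPC6 channel | Detection: Kinetic membrane potential dye fluorescence | Replicates: Duplicate testing | Read-out: Control-normalized integrated fluorescence ratio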

outcome, inactive:
Cc1cccn2c(CNCCc3ccccn3)c(C(=O)N3CCOCC3)nc12
COc1ccc(/C=N/NC(=O)C2COc3ccccc3O2)cc1OC (stereo not drawn)
CN(C)CCNC(=O)c1c(NC(=O)c2ccccc2)sc2c1CCCC2
Cc1ccccc1N1CC(O)(c2ccccc2)[N+]2=C1SCC2 (stereo not drawn)
CC(C)Cc1ccc(CN2CCCC(NC(=O)CCn3cnnn3)C2)cc1 (stereo not drawn)
CN1CCN(Cc2nc3c(c(=O)[nH]c(=O)n3C)n2Cc2c(F)cccc2Cl)CC1
O=C(CC1C(=O)NCCN1Cc1cccc(Oc2ccccc2)c1)NCCc1ccccn1 (stereo not drawn)
CN(C)CCCN(C(=O)c1ccc(Cl)s1)c1nc2cc3c(cc2s1)OCO3
Cc1cc(CSC(=N)N)c(CSC(=N)N)cc1C
COC(=O)c1ccc(N2CCN(C)CC2)c(NC(=O)c2ccc(Br)o2)c1
CCc1cc(OCCN(C)C)ccc1Cl
C=CCn1c(/N=C/c2ccc(N(C)C)cc2)nc2ccccc21
CCC1CCCCN1S(=O)(=O)c1ccc(C(=O)N(CCCN(C)C)c2nc3cc4c(cc3s2)OCO4)cc1 (stereo not drawn)
CCn1c(CN2CCN(Cc3ccc(C)cc3)C(CCO)C2)nc2ccccc21 (stereo not drawn)
O=C(NCc1ccccc1)C1=C[C@@H](C2CCCCC2)C[C@@H](OCc2ccc(CO)cc2)O1
CCN1CCCC1CNS(=O)(=O)c1c(C)cc(C)cc1C (stereo not drawn)
CSc1ccc(C(=O)NCC(c2ccco2)N(C)C)cc1[N+](=O)[O-] (stereo not drawn)
Cc1ccc2nc(N(CCCN(C)C)C(=O)c3ccc(S(=O)(=O)N4CCc5ccccc5C4)cc3)sc2c1
COc1ccccc1/C=C/CN1CCCC(CCC(=O)NCc2ccc(F)c(F)c2)C1 (stereo not drawn)
CC[C@@H](C)[C@H](CNC)NC[C@@H](Cc1cccc2ccccc12)NCCc1cccc(C(F)(F)F)c1
CC(C)C1CC(CCNCc2ccc(N(C)C)cc2)(c2ccccc2)CCO1 (stereo not drawn)
Clc1cc(Cl)cc(C2=NC(Cc3ccccc3)CO2)c1 (stereo not drawn)
O=C(NCCc1cnc[nH]1)c1ccc(-c2ccccc2)cc1
COCC1CCN(Cc2cn(-c3ccccc3F)nc2-c2cc(C)sc2C)CC1
Cc1cc(C)cc(NC(=S)N2CCN(c3ncc(C(F)(F)F)cc3Cl)CC2)c1
CC(C)C1CC(CCNCc2ccc3c(c2)OCO3)(c2ccccc2)CCO1 (stereo not drawn)
Cc1ccc(CNC(=O)C2CCCN(Cc3cnn(-c4ccccc4)c3-n3cccc3)C2)cc1 (stereo not drawn)
CN1CCN(c2ccc(NC(=O)COc3cccc4ccccc34)cc2)CC1
COc1ccc(CSCCN)cc1Cl
Cc1csc2c(N3CCN(C(=O)Nc4ccccc4)CC3)ncnc12
CCOC(=O)C1(Cc2ccccc2)CCN(Cc2cn[nH]c2-c2ccccc2)CC1
CCOc1ccccc1C1CC(c2ccc(Cl)cc2)Nc2nc(N)nn21 (stereo not drawn)
O=C(c1sc2ccccc2c1Cl)N(Cc1ccccc1)C1CCS(=O)(=O)C1 (stereo not drawn)
Cc1ccc(C)c(-n2cc(CNCCCn3cccn3)c(-c3ccccc3)n2)c1
NC(=O)C1CCCN(CCc2ccccc2)C1 (stereo not drawn)
CCn1c(=O)c(C(=O)NNC(=O)c2ccccc2F)c(O)c2ccccc21
O=C(NCc1ccccc1)C1=C[C@H](c2ccccc2)C[C@H](OCc2ccc(CO)cc2)O1
O=C(CC1C(=O)NCCN1Cc1ccccc1C(F)(F)F)NCCc1ccccn1 (stereo not drawn)
CCn1c(N2CCN(S(=O)(=O)CC)CC2)nc2ccccc21
